Measured values reported in ChEMBL document CHEMBL3351863, “Optimization of 2-phenyl-pyrimidine-4-carboxamides towards potent, orally bioavailable and selective P2Y(12) antagonists for inhibition of platelet aggregation” (Bioorg Med Chem Lett, 2014).
pIC50: −log10 of the molar value.

Assays:
[1] = biological target: P2Y purinoceptor 12 (Homo sapiens, UniProt Q9H244); test: Displacement of [3H]-2-methyl-thio-adenosine 5'-diphosphate from human recombinant P2Y12 expressed in CHO cell membranes by scintillation counting method
Chain of P2Y purinoceptor 12 (Q9H244 whole entry): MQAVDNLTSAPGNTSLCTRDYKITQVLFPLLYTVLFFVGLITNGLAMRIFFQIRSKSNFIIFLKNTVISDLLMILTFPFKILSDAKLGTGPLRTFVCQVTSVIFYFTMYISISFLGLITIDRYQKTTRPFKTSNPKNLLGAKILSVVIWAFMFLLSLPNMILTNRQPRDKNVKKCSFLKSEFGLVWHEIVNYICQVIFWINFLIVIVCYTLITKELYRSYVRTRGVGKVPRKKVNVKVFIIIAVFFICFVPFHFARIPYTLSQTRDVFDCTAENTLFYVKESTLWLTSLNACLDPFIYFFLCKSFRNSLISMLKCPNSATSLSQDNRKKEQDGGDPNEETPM
In short: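 CHO cells expressing recombinant P2Y₁₂ receptors, incubated with tritium-labeled 2-methyl-thio-adenosine 5'-diphosphate plus test compound; IC₅₀ from displacement curves, each point in triplicate; reference compound run with every compound set, and set re-analyzed if its IC₅₀ fell outside pre-set 95% confidence interval.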

[2] = biological target: Cytochrome P450 2D6 (Homo sapiens, UniProt P10635); test: Inhibition of CYP2D6 in human liver microsomes assessed as reduction in dextromethorphan-O demethylation; type: ADME
Chain of Cytochrome P450 2D6 (P10635 whole entry): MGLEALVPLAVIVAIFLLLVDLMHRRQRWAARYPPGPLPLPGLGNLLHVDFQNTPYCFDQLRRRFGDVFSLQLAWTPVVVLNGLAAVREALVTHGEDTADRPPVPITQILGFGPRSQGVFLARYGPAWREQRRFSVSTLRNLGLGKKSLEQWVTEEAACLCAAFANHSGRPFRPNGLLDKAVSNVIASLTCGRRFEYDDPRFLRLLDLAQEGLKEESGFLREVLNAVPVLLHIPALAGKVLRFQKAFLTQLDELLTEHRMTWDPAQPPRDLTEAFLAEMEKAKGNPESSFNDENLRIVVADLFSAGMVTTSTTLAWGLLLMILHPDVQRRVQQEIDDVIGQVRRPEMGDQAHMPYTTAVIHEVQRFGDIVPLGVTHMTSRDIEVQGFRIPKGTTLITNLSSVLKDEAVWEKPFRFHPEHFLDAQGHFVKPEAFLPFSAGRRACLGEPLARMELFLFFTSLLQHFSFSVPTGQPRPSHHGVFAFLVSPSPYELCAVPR

[3] = biological target: Voltage-gated inwardly rectifying potassium channel KCNH2 (Homo sapiens, UniProt Q12809); test: Inhibition of human ERG expressed in HEK cells by patch-clamp assay; type: cell-based; conditions: hek293
Chain of Voltage-gated inwardly rectifying potassium channel KCNH2 (Q12809 whole entry): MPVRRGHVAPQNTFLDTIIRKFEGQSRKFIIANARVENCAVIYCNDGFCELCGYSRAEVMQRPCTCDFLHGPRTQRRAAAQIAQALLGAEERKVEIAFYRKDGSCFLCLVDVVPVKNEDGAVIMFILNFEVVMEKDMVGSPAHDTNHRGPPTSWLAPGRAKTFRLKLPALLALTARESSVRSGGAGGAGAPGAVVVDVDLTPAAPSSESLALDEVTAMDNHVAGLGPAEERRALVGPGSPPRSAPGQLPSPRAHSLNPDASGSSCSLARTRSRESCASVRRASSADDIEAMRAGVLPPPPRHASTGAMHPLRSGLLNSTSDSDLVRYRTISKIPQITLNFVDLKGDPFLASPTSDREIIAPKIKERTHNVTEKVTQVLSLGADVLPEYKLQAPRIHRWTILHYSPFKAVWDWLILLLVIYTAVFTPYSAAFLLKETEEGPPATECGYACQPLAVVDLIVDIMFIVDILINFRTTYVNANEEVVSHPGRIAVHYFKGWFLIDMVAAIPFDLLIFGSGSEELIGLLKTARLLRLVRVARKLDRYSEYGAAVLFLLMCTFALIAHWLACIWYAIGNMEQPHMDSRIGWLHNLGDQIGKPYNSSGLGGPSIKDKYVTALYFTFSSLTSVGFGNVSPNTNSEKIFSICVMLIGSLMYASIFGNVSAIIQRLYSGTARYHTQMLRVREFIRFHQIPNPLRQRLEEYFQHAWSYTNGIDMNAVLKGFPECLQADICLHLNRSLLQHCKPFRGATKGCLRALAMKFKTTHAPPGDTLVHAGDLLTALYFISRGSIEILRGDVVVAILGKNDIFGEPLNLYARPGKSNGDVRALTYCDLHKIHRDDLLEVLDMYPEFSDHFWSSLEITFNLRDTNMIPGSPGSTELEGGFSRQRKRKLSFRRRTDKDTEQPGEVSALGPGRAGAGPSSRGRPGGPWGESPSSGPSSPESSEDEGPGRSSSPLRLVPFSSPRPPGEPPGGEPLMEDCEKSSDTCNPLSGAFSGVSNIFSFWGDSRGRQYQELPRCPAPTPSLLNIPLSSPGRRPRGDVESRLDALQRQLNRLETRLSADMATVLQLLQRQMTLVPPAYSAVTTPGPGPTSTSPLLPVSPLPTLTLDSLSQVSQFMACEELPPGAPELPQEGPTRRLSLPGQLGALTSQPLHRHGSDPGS

[4] = biological target: Cytochrome P450 2C9 (Homo sapiens, UniProt P11712); test: Inhibition of CYP2C9 in human liver microsomes assessed as reduction in diclofenac 4'-hydroxylation; type: ADME
Chain of Cytochrome P450 2C9 (P11712 whole entry): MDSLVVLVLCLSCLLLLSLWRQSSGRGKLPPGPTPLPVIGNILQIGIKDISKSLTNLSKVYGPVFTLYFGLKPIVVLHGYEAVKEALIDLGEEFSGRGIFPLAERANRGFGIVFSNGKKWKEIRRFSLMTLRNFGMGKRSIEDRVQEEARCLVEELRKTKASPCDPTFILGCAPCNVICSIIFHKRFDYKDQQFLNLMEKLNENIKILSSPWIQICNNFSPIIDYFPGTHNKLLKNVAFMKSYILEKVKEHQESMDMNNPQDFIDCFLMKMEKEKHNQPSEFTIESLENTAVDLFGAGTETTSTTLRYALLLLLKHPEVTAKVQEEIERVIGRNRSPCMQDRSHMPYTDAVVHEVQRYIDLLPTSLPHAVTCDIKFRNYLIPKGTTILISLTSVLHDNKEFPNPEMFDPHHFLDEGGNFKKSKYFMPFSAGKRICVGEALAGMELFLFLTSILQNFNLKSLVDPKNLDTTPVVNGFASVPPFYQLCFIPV

[5] = test system: Liver microsome; test: Metabolic stability assay in rat liver microsomes assessed as parent drug disappearance at 1 uM after 20 mins by HPLC and mass spectrometry method; type: ADME
[6] = test system: Platelet; test: Inhibition of ADP-induced platelet aggregation in human platelet rich plasma assessed as remaining activity at 100 nM by in-vitro light transmission aggregometry assay; type: functional
In short: (§1)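 Light transmission aggregometry in human platelet-rich plasma; compound incubated, aggregation triggered with 3 µM ADP; remaining activity (RA) recorded at a single compound level (1000, 500 or 100 nM).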

[7] = test system: Platelet; test: Inhibition of ADP-induced platelet aggregation in human platelet rich plasma assessed as remaining activity at 500 nM by in-vitro light transmission aggregometry assay; type: functional; in short: as §1
[8] = Solubility in basic pH; type: physicochemical
[9] = Potency shift, ratio of IC50 for inhibition of ADP-induced platelet aggregation in human platelet rich plasma to IC50 for displacement of [3H]-2-methyl-thio-adenosine 5'-diphosphate from human recombinant P2Y12 expressed in CHO cell membranes
[10] = test system: Platelet; test: Inhibition of ADP-induced platelet aggregation in human platelet rich plasma by in-vitro light transmission aggregometry assay; type: functional; conditions: Homo sapiens, Platelet, Plasma
In short: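 Human platelet-rich plasma incubated with compound, aggregation induced by 3 µM ADP and read by light transmission aggregometry; IC₅₀ derived from concentration–response curve.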

[11] = biological target: T1, Cytochrome P450 3A4 (Homo sapiens, UniProt P08684); test: Inhibition of CYP3A4 in human liver microsomes assessed as reduction in testosterone 6beta-hydroxylation; type: ADME
T1 sequence (P08684 whole entry): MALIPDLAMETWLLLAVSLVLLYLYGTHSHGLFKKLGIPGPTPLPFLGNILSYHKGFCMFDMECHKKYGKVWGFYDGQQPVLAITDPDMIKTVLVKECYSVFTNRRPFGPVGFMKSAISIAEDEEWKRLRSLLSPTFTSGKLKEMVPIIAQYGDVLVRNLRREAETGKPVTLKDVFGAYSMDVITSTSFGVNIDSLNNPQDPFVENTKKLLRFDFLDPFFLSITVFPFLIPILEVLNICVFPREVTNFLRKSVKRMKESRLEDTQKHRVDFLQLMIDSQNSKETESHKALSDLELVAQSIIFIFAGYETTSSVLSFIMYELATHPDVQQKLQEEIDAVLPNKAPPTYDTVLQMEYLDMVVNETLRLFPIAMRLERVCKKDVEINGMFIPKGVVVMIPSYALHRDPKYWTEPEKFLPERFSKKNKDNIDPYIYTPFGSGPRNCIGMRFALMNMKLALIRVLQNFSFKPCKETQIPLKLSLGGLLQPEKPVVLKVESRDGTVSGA

[12] = test system: Liver microsome; test: Metabolic stability assay in human liver microsomes assessed as parent drug disappearance at 1 uM after 20 mins by HPLC and mass spectrometry method; type: ADME
[13] = biological target: T1, Cytochrome P450 3A4; test: Inhibition of CYP3A4 in human liver microsomes assessed as reduction in midazolam 1'-hydroxylation; type: ADME
[14] = Solubility in neutral pH; type: physicochemical

| SMILES | pIC50 [1] | inhibition (INH) [2] | inhibition (INH) [4] | Stability [5] | solubility [8] | pIC50 [10] | inhibition (INH) [11] | Stability [12] | inhibition (INH) [13] | solubility [14] | inhibition (INH) [3] | Activity [6] [%] | Activity [7] [%] | Ratio IC50 [9] |
| --- | --- | --- | --- | --- | --- | --- | --- | --- | --- | --- | --- | --- | --- | --- |
| CCOC(=O)N1CCN(C(=O)[C@H](CCC(=O)O)NC(=O)c2cc(N3CCCC(O)C3)nc(-c3ccccc3)n2)CC1 (some centres undefined) | 7.68 | Not Active | Not Active | Stable | soluble | 7.14 | Not Active | Stable | Not Active | soluble | Not Active | <70 | <30 | 3.5 |
| CCOC(=O)N1CCN(C(=O)[C@H](CCC(=O)O)NC(=O)c2cc(N[C@H]3CC[C@H](O)CC3)nc(-c3ccccc3)n2)CC1 |  | Not Active | Not Active | Stable | soluble |  | Not Active | Stable | Not Active | soluble | Not Active |  | 30 |  |
| CCOC(=O)N1CCN(C(=O)[C@H](CCC(=O)O)NC(=O)c2cc(N3CCCCC3CN(C)C)nc(-c3ccccc3)n2)CC1 (some centres undefined) | 6.54 | Not Active | Not Active | Stable | soluble |  | Not Active | Stable | Not Active | soluble | Not Active |  | 30 |  |
| CCOC(=O)N1CCN(C(=O)[C@H](CCC(=O)O)NC(=O)c2cc(NC(C)C)nc(-c3ccccc3)n2)CC1 | 7.02 | Not Active | Not Active | Stable | soluble | 6.14 | Not Active | Stable | Not Active | soluble | Not Active |  |  | 7.6 |
| CCOC(=O)N1CCN(C(=O)[C@H](CCC(=O)O)NC(=O)c2cc(CN3CCOCC3)nc(-c3ccccc3)n2)CC1 | 6.37 | Not Active | Not Active | Stable | soluble |  | Not Active | Stable | Not Active | soluble | Not Active |  |  |  |
| CCCCOC(=O)N1CCN(C(=O)[C@H](CCC(=O)O)NC(=O)c2cc([C@H]3C[C@H]3COC)nc(-c3ccccc3)n2)CC1 (racemic) | 8.05 | Not Active | Not Active | Stable | soluble | 6.54 | Not Active | Stable | Not Active | soluble | Not Active |  |  | 32 |
| CCOC(=O)N1CCN(C(=O)[C@H](CCC(=O)O)NC(=O)c2cc(CN3CCCCC3)nc(-c3ccccc3)n2)CC1 | 6.27 | Not Active | Not Active | Stable | soluble |  | Not Active | Stable | Not Active | soluble | Not Active |  |  |  |
| CCOC(=O)N1CCN(C(=O)[C@H](CCC(=O)O)NC(=O)c2cc(-c3ccc(OC)cc3)nc(-c3ccccc3)n2)CC1 | 7.51 | Not Active | Not Active | Stable | soluble | 6.28 | Not Active | Stable | Not Active | soluble | Not Active |  | 30 | 17 |
| CCOC(=O)N1CCN(C(=O)[C@H](CCC(=O)O)NC(=O)c2cc(NC(C)COC)nc(-c3ccccc3)n2)CC1 (some centres undefined) |  | Not Active | Not Active | Stable | soluble | 6.86 | Not Active | Stable | Not Active | soluble | Not Active | <70 | <30 | 1.4 |
| CCOC(=O)N1CCN(C(=O)[C@H](CCC(=O)O)NC(=O)c2cc(NCCN(C)C)nc(-c3ccccc3)n2)CC1 | 5.56 | Not Active | Not Active | Stable | soluble |  | Not Active | Stable | Not Active | soluble | Not Active |  |  |  |

Second part, led by results:

| pIC50 [1] | inhibition (INH) [2] | inhibition (INH) [4] | Stability [5] | solubility [8] | pIC50 [10] | inhibition (INH) [11] | Stability [12] | inhibition (INH) [13] | solubility [14] | SMILES | inhibition (INH) [3] | Activity [6] [%] | Activity [7] [%] | Ratio IC50 [9] |
| --- | --- | --- | --- | --- | --- | --- | --- | --- | --- | --- | --- | --- | --- | --- |
|  | Not Active | Not Active | Stable | soluble |  | Not Active | Stable | Not Active | soluble | CCOC(=O)N1CCN(C(=O)[C@H](CCC(=O)O)NC(=O)c2cc(N3CCOCC3)nc(-c3ccccc3)n2)CC1 | Not Active | <70 | <30 |  |
| 6.59 | Not Active | Not Active | Stable | soluble |  | Not Active | Stable | Not Active | soluble | CCOC(=O)N1CCN(C(=O)[C@H](CCC(=O)O)NC(=O)c2cc(NCCN3CCOCC3)nc(-c3ccccc3)n2)CC1 | Not Active |  | 30 |  |
| 6.58 | Not Active | Not Active | Stable | soluble |  | Not Active | Stable | Not Active | soluble | CCOC(=O)N1CCN(C(=O)[C@H](CCC(=O)O)NC(=O)c2cc(NS(=O)(=O)c3ccccc3)nc(-c3ccccc3)n2)CC1 | Not Active |  |  |  |
| 7.57 | Not Active | Not Active | Stable | soluble | 6.50 | Not Active | Stable | Not Active | soluble | CCOC(=O)N1CCN(C(=O)[C@H](CCC(=O)O)NC(=O)c2cc(-n3cc(C)cn3)nc(-c3ccccc3)n2)CC1 | Not Active |  | 30 | 12 |
| 6.55 | Not Active | Not Active | Stable | soluble |  | Not Active | Stable | Not Active | soluble | CCOC(=O)N1CCN(C(=O)[C@H](CCC(=O)O)NC(=O)c2cc(NCCCO)nc(-c3ccccc3)n2)CC1 | Not Active |  | 30 |  |
| 8.52 | Not Active | Not Active | Stable | soluble | 7.68 | Not Active | Stable | Not Active | soluble | CCCCOC(=O)N1CCN(C(=O)[C@H](CCC(=O)O)NC(=O)c2cc([C@H]3C[C@@H]3COC)nc(-c3ccccc3)n2)CC1 (racemic) | Not Active |  |  | 7 |
| 6.70 | Not Active | Not Active | Stable | soluble |  | Not Active | Stable | Not Active | soluble | CCOC(=O)N1CCN(C(=O)[C@H](CCC(=O)O)NC(=O)c2cc(N3CCCCC3)nc(-c3ccccc3)n2)CC1 | Not Active |  | 30 |  |
